Test results from ChEMBL document CHEMBL1147008, “Design, synthesis, and biological activities of madindoline analogues” (2006).

Test system: 7TDI
Test: Inhibition of IL6-dependent growth of 7TDI cells at 10 uM relative to madindoline A
Assay type: functional, Mus musculus
Method in brief: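 IL-6-dependent 7TDI cell line; growth inhibition measured with each analogue present at 10 μM. Values expressed against the natural compound.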

SMILES | Activity
CC1=C(C)C(=O)C(C)(CN2c3ccccc3[C@]3(O)CCO[C@H]23)C1=O | 0
CCCCCCCCCC1=C(C)C(=O)[C@](C)(CN2c3ccccc3[C@]3(O)CCO[C@H]23)C1=O | 3.9
CC1=C(Cc2ccccc2)C(=O)[C@@](C)(CN2c3ccccc3[C@]3(O)CCO[C@H]23)C1=O | 0.9
CCCCC1=C(C)C(=O)[C@@](C)(CN2c3ccccc3[C@]3(OC(=O)c4ccccc4)CCO[C@H]23)C1=O | 2.6
CCCCCC(=O)O[C@@]12CCO[C@@H]1N(C[C@]1(C)C(=O)C(C)=C(CCCC)C1=O)c1ccccc12 | 2.6
CC1=C(C)C(=O)CC1=O | 0
O[C@@]12CCO[C@@H]1Nc1ccccc12 | 0
CCCCC1=C(C)C(=O)[C@@](C)(CN2c3ccc(Cl)cc3[C@]3(O)CCO[C@H]23)C1=O | 0.8
CCCCCCCCCCCCCCCCCCCCCC1=C(C)C(=O)[C@](C)(CN2c3ccccc3[C@]3(O)CCO[C@H]23)C1=O | 0
CCCCC1=C(C)C(=O)[C@@](C)(CN2c3ccccc3[C@@]3(O)CCO[C@@H]23)C1=O | 0
CCCCCCCC1=C(C)C(=O)[C@](C)(CN2c3ccccc3[C@]3(O)CCO[C@H]23)C1=O | 3.2
CCCCC1=C(C)C(=O)[C@@](C)(CN2c3ccc(Br)cc3[C@]3(O)CCO[C@H]23)C1=O | 2.8
CCCCC1=C(C)C(=O)[C@@](C)(Cn2cc(CCO)c3ccccc32)C1=O | 0.9
CCCCCCCCCCCC1=C(C)C(=O)[C@](C)(CN2c3ccccc3[C@]3(O)CCO[C@H]23)C1=O | 3.4
CCC1=C(C)C(=O)[C@](C)(CN2c3ccccc3[C@]3(O)CCO[C@H]23)C1=O | 0
CCCCC1=C(C)C(=O)[C@@](C)(CN2c3ccccc3[C@]3(O)CCO[C@H]23)C1=O | 1
CCCCC1=C(C)C(=O)[C@@](C)(CN2c3ccc(I)cc3[C@]3(O)CCO[C@H]23)C1=O | 2.8
CCCCCCCCCC(=O)O[C@@]12CCO[C@@H]1N(C[C@]1(C)C(=O)C(C)=C(CCCC)C1=O)c1ccccc12 | 0
CCCCC1=C(C)C(=O)[C@@](C)(CN2c3ccccc3[C@]3(OC(C)=O)CCO[C@H]23)C1=O | 1.2
